The target of experiment [1] is T1, Melanocortin receptor 4 (Homo sapiens, UniProt P32245). Put plainly: Binding affinity for melanocortin-4 receptor transfected in HEK 293 cells using [125I]NDP-MSH as radioligand. The class given is cell-based, HEK293.
In experiment [2] the target is T1, Melanocortin receptor 4. Put plainly: Intrinsic activity towards human alpha-MSH stimulated cAMP level in HEK293 cells by 10 uM compound. (In general: Cyclic AMP is a second messenger, typically raised through Gs and lowered through Gi signalling.)
The target in another experiment is Melanocortin receptor 3 (Homo sapiens, UniProt P41968). The experiment is described as follows: Binding affinity for melanocortin-3 receptor transfected in HEK 293 cells using [125I]NDP-MSH as radioligand. The format is cell-based, HEK293. In a few lines: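 Competition binding at human MC3 or MC4 receptor stably transfected into HEK293 cells, displacing [125I]-NDP-MSH radioligand; Ki reported; values averaged from three or more independent measurements.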
Sequence of Melanocortin receptor 3 (P41968 whole entry): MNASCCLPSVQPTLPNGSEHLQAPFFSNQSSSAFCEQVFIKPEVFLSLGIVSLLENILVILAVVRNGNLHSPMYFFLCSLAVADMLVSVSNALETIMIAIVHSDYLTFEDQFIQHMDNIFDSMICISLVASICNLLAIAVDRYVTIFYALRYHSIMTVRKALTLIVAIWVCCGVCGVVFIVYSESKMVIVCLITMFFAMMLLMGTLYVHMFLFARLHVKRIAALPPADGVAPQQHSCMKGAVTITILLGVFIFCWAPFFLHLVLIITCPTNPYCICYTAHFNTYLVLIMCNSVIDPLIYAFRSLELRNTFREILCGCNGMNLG

The target of experiment [3] is T2, Melanocyte-stimulating hormone receptor (Homo sapiens, UniProt Q01726). Put plainly: Binding affinity at melanocortin-1 receptor stably transfected in HEK 293 cells using [125I]NDP-MSH as radiolabeled. The format is cell-based, HEK293. The procedure, abridged:
(§1)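 Competition binding at human MC1 or MC5 receptor stably expressed in HEK293 cells, with [125I]-NDP-MSH as the displaced radioligand; Ki determined.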
Target sequence in this assay (Q01726 whole entry): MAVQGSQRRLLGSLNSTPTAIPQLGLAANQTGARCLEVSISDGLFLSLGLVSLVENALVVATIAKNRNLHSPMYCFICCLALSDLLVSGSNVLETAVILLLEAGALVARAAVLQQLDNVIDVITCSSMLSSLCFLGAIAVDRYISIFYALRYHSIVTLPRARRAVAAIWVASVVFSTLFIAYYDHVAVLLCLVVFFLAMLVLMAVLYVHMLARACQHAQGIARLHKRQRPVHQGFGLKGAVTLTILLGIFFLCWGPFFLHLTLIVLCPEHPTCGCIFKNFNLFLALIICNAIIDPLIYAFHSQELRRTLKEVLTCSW

Another experiment has as its target Melanocortin receptor 5 (Homo sapiens, UniProt P33032). The experiment is described as follows: Binding affinity at melanocortin-5 receptor stably transfected in HEK 293 cells using [125I]NDP-MSH as radiolabeled. The class given is cell-based, HEK293. In a few lines:
as §1

Experiment [4] addresses T1, Melanocortin receptor 4. Put plainly: Intrinsic activity towards human alpha-MSH stimulated cAMP level in HEK293 cells.
Experiment [5] deals with T2, Melanocyte-stimulating hormone receptor. The experiment is described as follows: Percent inhibition of human melanocortin 1 receptor at 10 uM concentration.
Target sequence in this assay (Q01726 whole entry, looked up): as the sequence (Q01726 whole entry) above

In general, Ki refers to the equilibrium dissociation constant of an inhibitor or competing ligand from its target. Low values mean a stronger hold on the target, high ones a looser hold on the target. The inhibition is the drop in the measured response relative to a control, in per cent. A lower inhibition goes with a weak effect.

T1 sequence (P32245 whole entry): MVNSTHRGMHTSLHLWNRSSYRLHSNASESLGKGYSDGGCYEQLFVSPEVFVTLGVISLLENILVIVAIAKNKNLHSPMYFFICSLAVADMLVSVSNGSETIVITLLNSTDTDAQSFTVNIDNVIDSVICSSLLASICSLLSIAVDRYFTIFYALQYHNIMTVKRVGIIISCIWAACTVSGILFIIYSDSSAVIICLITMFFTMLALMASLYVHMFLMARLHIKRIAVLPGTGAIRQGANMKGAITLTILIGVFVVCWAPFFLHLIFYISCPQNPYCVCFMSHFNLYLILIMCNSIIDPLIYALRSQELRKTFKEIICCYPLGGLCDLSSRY
Sequence of Melanocortin receptor 5 (P33032 whole entry): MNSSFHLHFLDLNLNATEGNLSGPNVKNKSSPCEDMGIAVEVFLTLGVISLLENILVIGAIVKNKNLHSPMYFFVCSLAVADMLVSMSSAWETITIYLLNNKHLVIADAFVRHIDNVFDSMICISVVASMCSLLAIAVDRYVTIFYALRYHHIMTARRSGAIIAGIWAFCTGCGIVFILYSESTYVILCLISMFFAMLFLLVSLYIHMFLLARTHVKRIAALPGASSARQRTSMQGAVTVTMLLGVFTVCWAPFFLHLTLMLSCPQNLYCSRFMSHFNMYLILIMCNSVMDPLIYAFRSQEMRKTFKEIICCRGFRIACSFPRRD

As to `CS(=O)(=O)N[C@H](Cc1ccc(Cl)cc1Cl)C(=O)N1CCN(c2ccccc2CNCCc2cccs2)CC1`, affinity at Melanocortin receptor 4 [1] was put at a Ki of 14 nM. Also, on Melanocortin receptor 4 [2], the IA is < 3%.

As for `O=C(N[C@H](Cc1ccc(Cl)cc1Cl)C(=O)N1CCN(c2ccccc2CNCCc2cccs2)CC1)N1CCCC1`, the inhibitory constant (Ki) at Melanocortin receptor 3 worked out at 670 nM; at Melanocortin receptor 4 [1] it was 1.5 nM; in experiment [3], 6900 nM; at Melanocortin receptor 5, 160 nM.

At Melanocortin receptor 4 [1], `CC(C)CN[C@H](Cc1ccc(Cl)cc1Cl)C(=O)N1CCN(c2ccccc2CNCCc2cccs2)CC1` had a Ki of 23 nM. Moreover, the IA on Melanocortin receptor 4 [2] is < 3%.

`O=C(N[C@H](Cc1c[nH]c2ccccc12)C(=O)N1CCN(c2ccccc2CNCCc2cccs2)CC1)OCc1ccccc1` came in with a Ki at Melanocortin receptor 4 [1] of 2300 nM.

Turning to `O=C(N[C@H](Cc1ccc(Cl)cc1Cl)C(=O)N1CCN(c2ccccc2CNCCc2cccs2)CC1)c1ccccc1`, the results for the Ki on Melanocortin receptor 3 and on Melanocortin receptor 4 [1] were 1600 nM and 3.1 nM, respectively.

For `O=C(N[C@H](Cc1ccc(Cl)cc1)C(=O)N1CCN(c2ccccc2CNCCc2cccs2)CC1)C1CCCNC1` (some centres not stated), on Melanocortin receptor 4 [4], the IA turned out to be 12%.

In the case of `O=C([C@@H](Cc1ccc(Cl)cc1Cl)NCc1ccccc1)N1CCN(c2ccccc2CNCCc2cccs2)CC1`, the Ki at Melanocortin receptor 4 [1] was 31 nM. Also, at Melanocortin receptor 4 [2], the IA is < 3%.

With `O=C(N[C@H](Cc1cnc[nH]1)C(=O)N1CCN(c2ccccc2CNCCc2cccs2)CC1)OCc1ccccc1`, affinity at Melanocortin receptor 4 [1] was put at a Ki of 3600 nM.

Turning to `CC(C)OC(=O)N[C@H](Cc1ccc(Cl)cc1Cl)C(=O)N1CCN(c2ccccc2CNCCc2cccs2)CC1`, the inhibition in experiment [5] was determined as 9%. In addition, the inhibition constant (Ki) at Melanocortin receptor 3 is 1300 nM; on Melanocortin receptor 4 [1], 4.5 nM; at Melanocortin receptor 5 it was 680 nM.

Compound `O=C(N[C@H](Cc1ccc(O)cc1)C(=O)N1CCN(c2ccccc2CNCCc2cccs2)CC1)OCc1ccccc1` had a Ki at Melanocortin receptor 4 [1] of 5700 nM.

Consider `COC(=O)CCC(=O)N[C@H](Cc1ccc(Cl)cc1Cl)C(=O)N1CCN(c2ccccc2CNCCc2cccs2)CC1`, for which the figures for the Ki at Melanocortin receptor 3 and on Melanocortin receptor 4 [1] were 830 nM and 2.8 nM, respectively.

As to `CCNC(=O)N[C@H](Cc1ccc(Cl)cc1Cl)C(=O)N1CCN(c2ccccc2CNCCc2cccs2)CC1`, the inhibition in experiment [5] stood at 18%. Further, the values for the inhibition constant Ki on Melanocortin receptor 3, at Melanocortin receptor 4 [1] and on Melanocortin receptor 5 were 790 nM, 1.7 nM and 300 nM, respectively.

Take `CCOC(=O)N[C@H](Cc1ccc(Cl)cc1Cl)C(=O)N1CCN(c2ccccc2CNCCc2cccs2)CC1`: the inhibition constant Ki was determined as 800 nM on Melanocortin receptor 3 and 4.6 nM at Melanocortin receptor 4 [1].

As for `O=C(N[C@H](Cc1ccc(Cl)cc1Cl)C(=O)N1CCN(c2ccccc2CNCCc2cccs2)CC1)OCc1ccccc1`, the affinity at Melanocortin receptor 4 [1], expressed as Ki, was 23 nM.

As to `O=C(NCc1ccccc1F)N[C@H](Cc1ccc(Cl)cc1Cl)C(=O)N1CCN(c2ccccc2CNCCc2cccs2)CC1`, affinity on Melanocortin receptor 4 [1] was put at a Ki of 5 nM.

For the compound `CN(C)C(=O)N[C@H](Cc1ccc(Cl)cc1Cl)C(=O)N1CCN(c2ccccc2CNCCc2cccs2)CC1`, the Ki was found to be 560 nM at Melanocortin receptor 3, 2 nM on Melanocortin receptor 4 [1], 6800 nM in experiment [3] and 350 nM on Melanocortin receptor 5.

Regarding `CC(=O)N[C@H](Cc1ccc(Cl)cc1Cl)C(=O)N1CCN(c2ccccc2CNCCc2cccs2)CC1`, the inhibition in experiment [5] came out at 31%. The Ki at Melanocortin receptor 3 stood at 570 nM; at Melanocortin receptor 4 [1] it was 2.4 nM; at Melanocortin receptor 5, 730 nM.

For `NCCC(=O)N[C@H](Cc1ccc(Cl)cc1Cl)C(=O)N1CCN(c2ccccc2CNCCc2cccs2)CC1`, the IA on Melanocortin receptor 4 [4] was < 3%.

For the compound `O=C(N[C@H](Cc1ccc(Cl)cc1Cl)C(=O)N1CCN(c2ccccc2CNCCc2cccs2)CC1)OCCF`, the Ki worked out at 790 nM on Melanocortin receptor 3, 3.2 nM on Melanocortin receptor 4 [1], 1000 nM in experiment [3] and 560 nM at Melanocortin receptor 5.

On Melanocortin receptor 4 [1], `N[C@H](Cc1ccc(Cl)cc1Cl)C(=O)N1CCN(c2ccccc2CNCCc2cccs2)CC1` returned an inhibitory constant (Ki) of 94 nM. Besides, the IA at Melanocortin receptor 4 [2] was < 3%.

On to `O=C(N[C@H](Cc1csc2ccccc12)C(=O)N1CCN(c2ccccc2CNCCc2cccs2)CC1)OCc1ccccc1`, for which, on Melanocortin receptor 4 [1], the inhibition constant (Ki) was determined as 1100 nM.

In the case of `CC(C)(C)NC(=O)N[C@H](Cc1ccc(Cl)cc1Cl)C(=O)N1CCN(c2ccccc2CNCCc2cccs2)CC1`, the Ki was 1000 nM on Melanocortin receptor 3 and 2.4 nM at Melanocortin receptor 4 [1].

`O=C([C@@H](Cc1ccc(Cl)cc1Cl)NCc1nccs1)N1CCN(c2ccccc2CNCCc2cccs2)CC1` displayed a Ki on Melanocortin receptor 4 [1] of 16 nM. Further, at Melanocortin receptor 4 [2], the IA was < 3%.

`O=C(NCCO)N[C@H](Cc1ccc(Cl)cc1Cl)C(=O)N1CCN(c2ccccc2CNCCc2cccs2)CC1` gave an inhibition in experiment [5] of 8%. In addition, the inhibitory constant (Ki) at Melanocortin receptor 3 was 390 nM; on Melanocortin receptor 4 [1], 2.9 nM; at Melanocortin receptor 5, 350 nM.

For `O=C(N[C@H](Cc1cccc2ccccc12)C(=O)N1CCN(c2ccccc2CNCCc2cccs2)CC1)OCc1ccccc1`, at Melanocortin receptor 4 [1], the affinity corresponds to a Ki of 420 nM.

Regarding `COc1ccc2ccccc2c1CCCCN1CCN(CC(c2ccc(F)cc2)N2CCN(C(C)C)CC2)CC1` (configuration not stated), at Melanocortin receptor 4 [1], the affinity, expressed as Ki, was 7.9 nM.

As for `O=C(NC1CC1)N[C@H](Cc1ccc(Cl)cc1Cl)C(=O)N1CCN(c2ccccc2CNCCc2cccs2)CC1`, the Ki at Melanocortin receptor 3 is 860 nM; on Melanocortin receptor 4 [1], 2.1 nM.

Compound `NCCN[C@H](Cc1ccc(Cl)cc1Cl)C(=O)N1CCN(c2ccccc2CNCCc2cccs2)CC1` had an inhibitory constant (Ki) at Melanocortin receptor 4 [1] of 18 nM. The IA at Melanocortin receptor 4 [2] was < 3%.

Take `NCCCC(=O)N[C@H](Cc1ccc(Cl)cc1Cl)C(=O)N1CCN(c2ccccc2CNCCc2cccs2)CC1`: the inhibition constant Ki on Melanocortin receptor 3 was determined as 950 nM; at Melanocortin receptor 4 [1] it was 2 nM.

As for `NCCC(=O)N[C@H](Cc1ccc(Cl)cc1)C(=O)N1CCN(c2ccccc2CNCCc2cccs2)CC1`, the IA at Melanocortin receptor 4 [4] came out at 14%.

On to `O=C(N[C@H](Cc1cscn1)C(=O)N1CCN(c2ccccc2CNCCc2cccs2)CC1)OCc1ccccc1`, for which the Ki on Melanocortin receptor 4 [1] is > 10000 nM.

Take `O=C([C@@H](Cc1ccc(Cl)cc1Cl)NCC1CC1)N1CCN(c2ccccc2CNCCc2cccs2)CC1`: the inhibition constant Ki on Melanocortin receptor 4 [1] turned out to be 18 nM. The IA at Melanocortin receptor 4 [2] is < 3%.

On to `O=C(NC1CCCC1)N[C@H](Cc1ccc(Cl)cc1Cl)C(=O)N1CCN(c2ccccc2CNCCc2cccs2)CC1`, for which the Ki at Melanocortin receptor 3 was 580 nM; on Melanocortin receptor 4 [1] it was 1.3 nM.

Take `COC(=O)N[C@H](Cc1ccc(Cl)cc1Cl)C(=O)N1CCN(c2ccccc2CNCCc2cccs2)CC1`: the values for the Ki at Melanocortin receptor 3 and at Melanocortin receptor 4 [1] were 810 nM and 5 nM, respectively.

For the compound `CC(C)NC(=O)N[C@H](Cc1ccc(Cl)cc1Cl)C(=O)N1CCN(c2ccccc2CNCCc2cccs2)CC1`, the values for the inhibitory constant (Ki) on Melanocortin receptor 3 and at Melanocortin receptor 4 [1] were 450 nM and 1.4 nM, respectively.
